Source: PubChem
VIM-2 inh – blocks Pseudomonas aeruginosa VIM-2 metallo-beta-lactamase; purified VIM-2, nitrocefin hydrolysis, epi-absorbance fluorescence; inhibition, % at 5.6 µM; hit rate 0.89% among 290,000;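 active means inhibition above the mean of all tested compounds plus 3 SD, cutoff set per screening run, cut at about 7.5% in these data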;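 further: red hydrolysis product quenches plate fluorescence so inhibitors raise well fluorescence; 0% = enzyme with DMSO and 100% = DMSO without enzyme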
NALP1 inh – blocks the NALP1 inflammasome reconstituted in yeast | S. cerevisiae NALP1/ASC/caspase-1 growth, X-gal OD620, 72 h | inhibition, % at 10 µM | hit rate 0.61% among 280,000 | AID 2071; in the data active means inhibition mostly above about 24%, no sharp cut-off; inactive means mostly below about 32%
IMP-1 inhibitor – inhibitors of Pseudomonas aeruginosa IMP-1 metallo-beta-lactamase; purified IMP-1, nitrocefin hydrolysis, epi-absorbance fluorescence; inhibition, % at 5.6 µM; hit rate 0.45% among 290,000;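 active means inhibition above the mean plus 3 SD of all compounds in the same screening run, cut at about 4.5% in these data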;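 further: 0% = IMP-1 with DMSO and 100% = DMSO wells lacking enzyme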
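Material – recombinant IMP-1 enzyme, purified · Amount – IMP-1 0.2 nM before substrate addition · Medium – HEPES buffer pH 7.1 with ZnSO4 and Brij 35 · Timing – 25 °C, 15 min preincubation, 25 min reaction · Measured by – plate fluorescence quenching by hydrolysis product, ex 480/em 530 nm · Read-out – percent enzyme inhibition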
DNA FID counter – fluorescent intercalator displacement, NS3 helicase counter-screen. DNA fluorescent intercalator displacement, fluorescence. inhibition, % at 7.9 µM. hit rate 0.17% among 290,000. AID 1845; in the data active means inhibition above about 37%;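 further: 0% = vehicle and 100% = reference compound; higher means more ethidium bromide displaced from hairpin DNA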
SUMO HTRF inh – SUMOylation inhibition. P63279. HTRF SUMOylation assay, SAE1/SAE2 + UBC9, in vitro. inhibition, % at 35 µM. hit rate 0.36% among 290,000; in the data active means inhibition above about 50%, passing the limit was not always enough
Target sequence (P63279 whole entry, looked up): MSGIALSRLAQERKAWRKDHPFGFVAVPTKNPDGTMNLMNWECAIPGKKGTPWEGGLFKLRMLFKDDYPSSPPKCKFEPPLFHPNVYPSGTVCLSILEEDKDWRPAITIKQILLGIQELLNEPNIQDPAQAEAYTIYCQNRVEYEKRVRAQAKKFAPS
Mot1-301 SUMO – SUMOylation pathway inhibition by Mot1-301 growth rescue | S. cerevisiae Mot1-301 growth rescue, ATP luminescence, 38.5C; percent above DMSO median, 100 means doubled | growth rescue, % at 18.8 µM | hit rate 1% among 320,000 | AID 2716;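 active means every valid replicate shows activation above 250% relative to neutral control wells; inactive means the rest, any valid replicate at or below 250%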;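 further: OY570 slx delta 5 strain wells were the positive control but not used for scaling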
* marks the source's active call; other numbers are inactive results; / = no result shown. Sampled rows, rich in hits. Any-hit rate of the full collection: about 2.9%.

SMILES	VIM-2 inh	NALP1 inh	IMP-1 inhibitor	DNA FID counter	SUMO HTRF inh	Mot1-301 SUMO
Cc1ccc(C(=O)Nc2cc3[nH]c(=O)oc3cc2C)cc1	-7	-17	-4	-8	5	303*
CN(C)CCN1C(=O)C(=O)/C(=C(/O)c2ccc(OCc3ccccc3)cc2)C1c1ccncc1 (stereo not drawn)	-5	35*	-4	-2	7	/
CCN(CC)c1ccc(NC(=O)CCS(=O)(=O)c2ccc(Br)cc2)c(C)c1	-2	14	24*	-28	14	4
CC(Oc1ccc2c(-c3ccccc3)cc(=O)oc2c1)C(=O)NCCCN1CCOCC1 (stereo not drawn)	0	11	-1	12	5	0
COc1ccc(F)cc1C(=O)C1CCCN(C(=O)Cc2c(C)noc2C)C1 (stereo not drawn)	8.3*	7	-1	-15	-12	62
CCn1cc(C(=O)Nc2ncccc2O)c(=O)c2cc(F)c(N3CCN(C(=O)c4ccco4)CC3)cc21	1	-10	8.0*	-40	10	7
COc1cccc(NC(=O)COC(=O)Cc2ccc(Cl)cc2)c1	0	30*	-1	0	-1	-14
Cc1nn(CC(=O)N/N=C/c2ccc3c(c2)OCO3)c(C)c1Br	0	15	-1	4	50*	14
COc1ccc(CP(=O)(c2ccccc2)c2ccccc2)cc1	-2	0	-2	-20	6	5
C#CCNC(=O)C1=C[C@H](C)C[C@H](OCc2ccc(CO)cc2)O1	/	/	/	/	/	20
COc1ccc(-c2cc(-c3ccccc3)n3ncnc3n2)cc1	0	10	4	-12	53*	80
Cc1cc(OCc2cc(C(=O)NCc3csc(C(C)C)n3)no2)cc(C)c1Cl	-2	4	-2	-16	-18	-5
C=CCc1cc(Cl)ccc1OCCNCCN1CCOCC1	-5	6	-4	39*	20	/
CC(=O)N(c1ccccc1)C1SC(=O)N(c2ccccc2)C1=O (stereo not drawn)	3	-1	6.5*	-1	10	-19
COc1ccc(/C=C2\SC(=S)N(CCCCCC(=O)Nc3cc(C)on3)C2=O)cc1OC	-1	11	-1	-12	14	0
COc1cc(/C=C2\SC(=S)N(C(C(=O)O)c3ccccc3)C2=O)cc(OC)c1OC (stereo not drawn)	1	-8	-2	-1	12	-8
CCOc1ccc(CCNC(=O)C2CCN(c3nnc(-n4cccc4)s3)CC2)cc1	1	42*	-2	-11	5	-19
CCOC(=O)N1CCc2[nH]c3ccc(C)cc3c2C1	8.8*	-2	-3	0	-8	87
O=C(Nc1ncc2c(n1)-c1ccccc1CC2)c1ccc(Cl)cc1	-6	-1	24*	-8	1	220
CCN(Cc1ccncc1)C(=O)c1ccccc1NS(=O)(=O)c1ccc(F)cc1	0	6	-1	-25	-8	43
CC(C)CCNC(=O)CN(C(=O)CCC(=O)Nc1nccs1)c1ccc2c(c1)OCCO2	-2	20	-2	-21	-1	240
COCCCNCCOCCOc1c(OC)cccc1OC	-2	24*	-2	7	-7	3
Cc1nc(Nc2ccc(O)cc2)c2c3c(sc2n1)CCCC3	8.4*	-8	-4	-22	-3	-3
Cc1ccc2oc(=O)c3cc(C(=O)NCCCN4CC(C)CC(C)C4)sc3c2c1 (stereo not drawn)	10*	30	-2	20	16	0
CCCCn1c(Cc2ccccc2)n[nH]c1=S	-2	14	-3	-8	21	240
SMILES	VIM-2 inh	NALP1 inh	IMP-1 inhibitor	DNA FID counter	SUMO HTRF inh	Mot1-301 SUMO
Cc1ccc(-c2cc(C(=O)O)n[nH]2)s1	-2	-16	-3	-2	7	111
Clc1ccc(C(Cn2ccnc2)OCc2c(Cl)cccc2Cl)c(Cl)c1 (stereo not drawn)	/	/	/	/	/	346*
CC(=O)Nc1ccccc1-c1ccc(C)o1	-1	6	-3	-2	21	-4
Cc1ccccc1C(=O)NCCN1CCOCC1	-4	-2	-1	12	-4	-3
Cc1ccnc(NC(=O)Cc2ccc([N+](=O)[O-])cc2)c1	-4	5	-4	-2	16	364*
O=S(=O)(c1cccc2nsnc12)N1CCN(C/C=C/c2ccccc2)CC1	-1	-17	-3	-2	17	185
S=c1sc2c(N3CCOCC3)ncnc2n1-c1ccccc1	-3	39*	-3	-3	11	32
CCCc1cc(=O)oc2cc(C)cc(OCC(=O)O)c12	-2	-31	-2	-6	43	-13
CCCc1nc2c([nH]1)c(=O)n(C)c(=O)n2C	-2	13	-3	-1	15	-6
CCCCCCCCCC[n+]1cccc2c3ccccc3ccc21	-2	26*	-2	10	18	/
CC1(C)CC(=O)C2=C(C1)Nc1ccccc1NC2c1ccc([N+](=O)[O-])cc1 (stereo not drawn)	/	/	/	/	/	-3
CCCCN(C)Cc1c(O)ccc2c(=O)c(-c3ccccc3OC)coc12	-2	-19	-2	1	36	1
CN1C(=O)C(O)(CC(=O)c2cccnc2)c2ccccc21 (stereo not drawn)	-2	0	8.6*	-8	7	45
COc1ccc(-c2noc(N3CCC(C(=O)NCCCN4CCCCC4)CC3)n2)cc1	1	16	0	21	5	7
O=C(CNc1cccc2ccccc12)N/N=C/C=C/c1ccco1	-2	-10	-2	-7	98*	-8
C=CCn1c(-c2ccoc2C)n[nH]c1=S	-4	32	-6	-2	8	365
COc1nc(Cl)cn(-c2ccc(C)cc2)c1=O	-3	14	-3	-2	1	-1
O=C(CSc1nnnn1-c1ccccc1)Nc1ccc(N2CCOCC2)c(Cl)c1	-1	18	-3	-5	16	-11
COC(=O)c1cc(Sc2cccc(Cl)c2Cl)ccn1	9.2*	5	-2	-19	5	20
O=S(=O)(c1ccc(Cl)s1)N1CCC(Cc2ccccc2)CC1	-5	40*	-3	-2	-9	5
CN(C)S(=O)(=O)c1ccc(C(=O)Nc2cccnc2)cc1	-1	4	-1	-2	19	0
Cc1ncc([N+](=O)[O-])n1CCOC(=O)c1cc(Cl)cc(Cl)c1N	9.4*	37	-2	-17	19	16
CC(C)N(C(=S)Nc1cc(S(=O)(=O)N2CCOCC2)ccc1Cl)c1ccccc1	-4	59*	-2	-1	9	-2
Oc1c(Br)cc(Br)cc1CNc1ccccn1	-1	-4	-2	-1	2	288*
CCn1c(C)c(C(C)=O)c(N2CCN(c3ccccc3)CC2)nc1=S	2	5	6.6*	0	24	7
CCC/C(C#Cc1ccsc1)=C1/c2ccccc2C(=O)N1c1ccccc1	/	/	/	/	/	47
Cc1cc(OCC(F)(F)C(F)(F)C(F)(F)C(F)F)nc(N)n1	-1	8	-1	3	14	18
Cc1ccc(C)c(OCCCC(=O)Nc2ccc(N3CCOCC3)cc2)c1	-4	/	6.3*	-12	2	/
O=C(Cn1cnc([N+](=O)[O-])c1)Nc1ccccc1C(F)(F)F	-2	6	-5	-3	5	7
